{"source": "ChEMBL document CHEMBL4613248", "about": "“Twelfth-Position Deuteration of Nevirapine Reduces 12-Hydroxy-Nevirapine Formation and Nevirapine-Induced Hepatocyte Death” (J Med Chem, 2020)", "key": {"[1]": {"test_system": "Hepatocyte", "assay": "Induction of change in MTX2 protein expression in human primary hepatocytes at 10 uM incubated for 48 hrs by relative-quantitation label-free proteomics analysis relative to NVP", "assay_type": "cell-based", "procedure,_shortened": "(§1)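 Cryoplateable pooled human hepatocytes (10 mixed-sex donors per pool; three pools), adhered overnight, then given fresh medium containing compound (10 μM), NVP (10 μM) or vehicle (0.1% DMSO) for 48 h. Lysate reduced (DTT) and alkylated (iodoacetamide), acetone-precipitated and digested with trypsin. Label-free Top10 nanoLC-MS with precursor ion area quantitation; unpaired t test P values, Cohen's d effect size.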"}, "[2]": {"test_system": "Hepatocyte", "assay": "Induction of change in Manf protein expression in C57BL/6J mouse primary hepatocytes at 400 uM incubated for 8 hrs by relative-quantitation label-free proteomics analysis relative to NVP", "assay_type": "cell-based", "procedure,_shortened": "as §1, with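 “Fresh primary” for “Cryoplateable pooled human”, “from male C57BL/6J mice aged 8–13 weeks,” for “(10 mixed-sex donors per pool; three pools),”, “(400” for “(10”, “(0.2%” for “(0.1%”, “8” for “48”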"}, "[3]": {"test_system": "Cytochrome P450", "assay": "Drug metabolism in human liver microsomes assessed as Cytochrome P450-mediated formation of 2-OHNVP formation at 5 to 400 uM in presence of NADPH regenerating reagents by uHPLC-MS/MS analysis", "assay_type": "ADME", "procedure,_shortened": "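Pooled human liver microsomes (2.5 mg/mL) with NADPH-regenerating system, substrate 5–400 μM, 30 min at 37 °C, 0.1% DMSO (0.2% at 400 μM); 2- and 3-OH metabolites by uHPLC-MS/MS Orbitrap; three replicates, mean ± SD.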"}, "[4]": {"test_system": "Hepatocyte", "assay": "Induction of change in Igfbp1 protein expression in C57BL/6J mouse primary hepatocytes at 400 uM incubated for 8 hrs by relative-quantitation label-free proteomics analysis relative to NVP", "assay_type": "cell-based", "procedure,_shortened": "as §1, with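 “Fresh primary” for “Cryoplateable pooled human”, “from male C57BL/6J mice aged 8–13 weeks,” for “(10 mixed-sex donors per pool; three pools),”, “(400” for “(10”, “(0.2%” for “(0.1%”, “8” for “48”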"}, "[5]": {"test_system": "Hepatocyte", "assay": "Induction of change in MSRA protein expression in human primary hepatocytes at 10 uM incubated for 48 hrs by relative-quantitation label-free proteomics analysis relative to NVP", "assay_type": "cell-based", "procedure,_shortened": "as §1"}, "[6]": {"test_system": "Hepatocyte", "assay": "Induction of change in NOL6 protein expression in human primary hepatocytes at 10 uM incubated for 48 hrs by relative-quantitation label-free proteomics analysis relative to NVP", "assay_type": "cell-based", "procedure,_shortened": "as §1"}, "[7]": {"assay": "Drug metabolism in C57BL/6J mouse primary hepatocytes assessed as 12-O-GlucD2NVP metabolite formation at 10 uM incubated for 24 hrs by uHPLC-MS analysis", "assay_type": "ADME, cell-based, Hepatocyte", "procedure,_shortened": "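Fresh hepatocytes from male C57BL/6J mice (8–13 weeks), adhered overnight, then 10 μM substrate or vehicle (0.1% DMSO) for 24 h. Medium extracted with acetonitrile (50% final), dried, reconstituted in methanol; uHPLC-Orbitrap targeted SIM plus PRM (monooxygenated metabolites) or high-resolution ions (O-glucuronides, 459.1510/462.1700 ±5 ppm); four experimental replicates.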"}, "[8]": {"test_system": "Hepatocyte", "assay": "Induction of change in ACSF3 protein expression in human primary hepatocytes at 10 uM incubated for 48 hrs by relative-quantitation label-free proteomics analysis relative to NVP", "assay_type": "cell-based", "procedure,_shortened": "as §1"}, "[9]": {"biological_target": "Cytochrome P450 3A4 (Homo sapiens, UniProt P08684)", "sequence (P08684 whole entry)": "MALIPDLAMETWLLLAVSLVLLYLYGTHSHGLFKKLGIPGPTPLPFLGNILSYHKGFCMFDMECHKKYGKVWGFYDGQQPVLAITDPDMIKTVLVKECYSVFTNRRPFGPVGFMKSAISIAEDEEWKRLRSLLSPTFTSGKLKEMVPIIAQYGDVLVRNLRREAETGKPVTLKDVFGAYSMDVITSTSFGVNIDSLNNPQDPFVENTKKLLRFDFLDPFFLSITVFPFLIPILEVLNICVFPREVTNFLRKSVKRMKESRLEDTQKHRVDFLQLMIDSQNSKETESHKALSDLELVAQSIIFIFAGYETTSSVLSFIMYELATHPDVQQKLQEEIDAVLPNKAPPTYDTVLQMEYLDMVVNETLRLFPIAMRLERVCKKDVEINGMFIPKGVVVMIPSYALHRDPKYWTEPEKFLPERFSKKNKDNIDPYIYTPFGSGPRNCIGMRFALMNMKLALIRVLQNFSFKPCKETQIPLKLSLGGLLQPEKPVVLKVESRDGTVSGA", "assay": "Drug metabolism assessed as human CYP3A4-mediated formation of 2-OHNVP at 10 uM pre-incubated for 30 mins followed by addition of NADPH regenerating reagents by uHPLC-MS analysis", "assay_type": "ADME", "conditions": "recombinant enzyme", "procedure,_shortened": "(§2)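 Insect-cell microsomes with single cDNA-expressed human P450 (100 nM) in 0.1 M potassium phosphate; 10 μM substrate prewarmed 5 min at 37 °C with NADPH-regenerating system, reaction started by adding microsomes; 30 min at 37 °C, 0.1% DMSO. Stopped, dried, reconstituted in methanol; triple-quadrupole SRM (12-OH 283.1→223.0, 2-OH 283.1→160.9, 3-OH 283.1→241.9), peak height; three replicates, mean ± SD.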"}, "[10]": {"biological_target": "T1, Cytochrome P450 1A2 (Homo sapiens, UniProt P05177)", "T1 sequence (P05177 whole entry)": "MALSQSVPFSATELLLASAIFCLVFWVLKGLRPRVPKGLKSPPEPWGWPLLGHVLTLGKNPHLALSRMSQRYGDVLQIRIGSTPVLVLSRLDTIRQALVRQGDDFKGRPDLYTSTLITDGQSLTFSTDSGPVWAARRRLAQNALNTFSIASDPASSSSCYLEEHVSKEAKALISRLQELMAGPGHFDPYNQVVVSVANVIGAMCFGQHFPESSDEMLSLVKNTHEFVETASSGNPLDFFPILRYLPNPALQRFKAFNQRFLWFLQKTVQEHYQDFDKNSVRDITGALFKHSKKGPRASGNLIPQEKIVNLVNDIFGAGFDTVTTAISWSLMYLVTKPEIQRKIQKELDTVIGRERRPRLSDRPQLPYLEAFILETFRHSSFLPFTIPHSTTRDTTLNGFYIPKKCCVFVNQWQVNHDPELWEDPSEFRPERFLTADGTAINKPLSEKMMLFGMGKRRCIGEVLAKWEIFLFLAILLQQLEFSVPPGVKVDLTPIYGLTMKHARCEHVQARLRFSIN", "assay": "Drug metabolism assessed as human CYP1A2-mediated formation of 12-OHNVP at 10 uM pre-incubated for 30 mins followed by addition of NADPH regenerating reagents by uHPLC-MS analysis", "assay_type": "ADME", "conditions": "recombinant enzyme", "procedure,_shortened": "as §2"}, "[11]": {"test_system": "Hepatocyte", "assay": "Induction of change in Gapdh protein expression in C57BL/6J mouse primary hepatocytes at 400 uM incubated for 8 hrs by relative-quantitation label-free proteomics analysis relative to NVP", "assay_type": "cell-based", "procedure,_shortened": "as §1, with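 “Fresh primary” for “Cryoplateable pooled human”, “from male C57BL/6J mice aged 8–13 weeks,” for “(10 mixed-sex donors per pool; three pools),”, “(400” for “(10”, “(0.2%” for “(0.1%”, “8” for “48”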"}, "[12]": {"test_system": "Hepatocyte", "assay": "Induction of change in DERA protein expression in human primary hepatocytes at 10 uM incubated for 48 hrs by relative-quantitation label-free proteomics analysis relative to NVP", "assay_type": "cell-based", "procedure,_shortened": "as §1"}, "[13]": {"test_system": "Hepatocyte", "assay": "Induction of change in SARNP protein expression in human primary hepatocytes at 10 uM incubated for 48 hrs by relative-quantitation label-free proteomics analysis relative to NVP", "assay_type": "cell-based", "procedure,_shortened": "as §1"}, "[14]": {"test_system": "Hepatocyte", "assay": "Induction of change in Rps27l protein expression in C57BL/6J mouse primary hepatocytes at 400 uM incubated for 8 hrs by relative-quantitation label-free proteomics analysis relative to NVP", "assay_type": "cell-based", "procedure,_shortened": "as §1, with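 “Fresh primary” for “Cryoplateable pooled human”, “from male C57BL/6J mice aged 8–13 weeks,” for “(10 mixed-sex donors per pool; three pools),”, “(400” for “(10”, “(0.2%” for “(0.1%”, “8” for “48”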"}, "[15]": {"test_system": "Hepatocyte", "assay": "Induction of change in Acot13 protein expression in C57BL/6J mouse primary hepatocytes at 400 uM incubated for 8 hrs by relative-quantitation label-free proteomics analysis relative to NVP", "assay_type": "cell-based", "procedure,_shortened": "as §1, with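 “Fresh primary” for “Cryoplateable pooled human”, “from male C57BL/6J mice aged 8–13 weeks,” for “(10 mixed-sex donors per pool; three pools),”, “(400” for “(10”, “(0.2%” for “(0.1%”, “8” for “48”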"}, "[16]": {"test_system": "Hepatocyte", "assay": "Induction of change in Acy3 protein expression in C57BL/6J mouse primary hepatocytes at 400 uM incubated for 8 hrs by relative-quantitation label-free proteomics analysis relative to NVP", "assay_type": "cell-based", "procedure,_shortened": "as §1, with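 “Fresh primary” for “Cryoplateable pooled human”, “from male C57BL/6J mice aged 8–13 weeks,” for “(10 mixed-sex donors per pool; three pools),”, “(400” for “(10”, “(0.2%” for “(0.1%”, “8” for “48”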"}, "[17]": {"biological_target": "Cytochrome P450 2C19 (Homo sapiens, UniProt P33261)", "sequence (P33261 whole entry)": "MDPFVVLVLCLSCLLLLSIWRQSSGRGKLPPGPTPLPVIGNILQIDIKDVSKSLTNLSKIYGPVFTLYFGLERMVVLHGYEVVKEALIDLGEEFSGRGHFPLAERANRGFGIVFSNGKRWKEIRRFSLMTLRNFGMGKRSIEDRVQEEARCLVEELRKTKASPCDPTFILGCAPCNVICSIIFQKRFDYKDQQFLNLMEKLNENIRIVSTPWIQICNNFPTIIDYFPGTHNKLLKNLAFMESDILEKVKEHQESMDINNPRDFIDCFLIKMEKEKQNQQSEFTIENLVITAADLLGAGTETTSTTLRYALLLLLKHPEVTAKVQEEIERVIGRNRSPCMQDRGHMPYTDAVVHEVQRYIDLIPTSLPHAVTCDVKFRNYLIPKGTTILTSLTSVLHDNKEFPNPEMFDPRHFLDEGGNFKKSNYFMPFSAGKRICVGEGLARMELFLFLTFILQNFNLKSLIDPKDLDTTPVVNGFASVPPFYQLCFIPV", "assay": "Drug metabolism assessed as human CYP2C19-mediated formation of 12-OHNVP at 10 uM pre-incubated for 30 mins followed by addition of NADPH regenerating reagents by uHPLC-MS analysis", "assay_type": "ADME", "conditions": "recombinant enzyme", "procedure,_shortened": "as §2"}, "[18]": {"test_system": "Hepatocyte", "assay": "Induction of change in AKAP2 protein expression in human primary hepatocytes at 10 uM incubated for 48 hrs by relative-quantitation label-free proteomics analysis relative to NVP", "assay_type": "cell-based", "procedure,_shortened": "as §1"}}}
{"smiles": "[2H]C([2H])([2H])c1ccnc2c1NC(=O)c1cccnc1N2C1CC1", "values": [{"measurement": "fold change (FC)", "setting": "[1]", "value": -1.67}, {"measurement": "fold change (FC)", "setting": "[2]", "value": 1.3}, {"measurement": "Drug metabolism", "setting": "[3]", "value": "Metabolite_Detected"}, {"measurement": "fold change (FC)", "setting": "[4]", "value": 4.7}, {"measurement": "fold change (FC)", "setting": "[5]", "value": -2.05}, {"measurement": "fold change (FC)", "setting": "[6]", "value": -1.85}, {"measurement": "Drug metabolism", "setting": "[7]", "value": "Metabolite_Notdetected"}, {"measurement": "fold change (FC)", "setting": "[8]", "value": -1.63}, {"measurement": "Drug metabolism", "setting": "[9]", "value": "Metabolite_Detected"}, {"measurement": "Drug metabolism", "setting": "[10]", "value": "Metabolite_Detected"}, {"measurement": "fold change (FC)", "setting": "[11]", "value": 1.4}, {"measurement": "fold change (FC)", "setting": "[12]", "value": -1.63}, {"measurement": "fold change (FC)", "setting": "[13]", "value": -1.65}, {"measurement": "fold change (FC)", "setting": "[14]", "value": -5.67}, {"measurement": "fold change (FC)", "setting": "[15]", "value": -1.97}, {"measurement": "fold change (FC)", "setting": "[16]", "value": 1.6}, {"measurement": "Drug metabolism", "setting": "[17]", "value": "Metabolite_Detected"}, {"measurement": "fold change (FC)", "setting": "[18]", "value": -2.67}]}
